# A selection: hits, their analogues and other compounds. The true share with any hit is near 2%.
# ASAP1 inh = inhibitors of human ASAP1 ArfGAP activity, primary screen, biochemical, fluorescence polarization. Arf-GAP with SH3 domain, ANK repeat and PH domain-containing protein 1 (Homo sapiens), …. ASAP1-stimulated ARF1 GTP hydrolysis, GDP FP detection. inhibition, % at 16.5 µM. 0.19% of 360,000 active. AID 624377, 2012; in the data active = inhibition above about 25%;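 also: 0% = vehicle with enzyme and substrate and 100% = no enzyme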
# UHRF1 binding = UHRF1 methylated DNA binding inhibitors, primary screen, counter-screen for MBD2 inhibitor project, biochemical, TR-FRET, human UHRF1, single concentration; UHRF1 binding to methylated oligo; inhibition, % at 4.4 µM; 0.75% of 370,000 active; in the data active = inhibition above about 21%;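 also: UHRF1 SRA domain binding a hemimethylated CpG hairpin DNA probe; 0% = median of test compound wells and 100% = reference inhibitor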
# MBD2 inh = inhibitors of MBD2 binding to methylated DNA, primary screen, biochemical, TR-FRET, DNA-binding domain, human; 0.31% of 370,000 active; inhibition, % at 4.4 µM; MBD2 binding to methylated oligonucleotide; AID 686964, 2013; Methyl-CpG-binding domain protein 2 (Homo sapiens), Q9UBB5; in the data active = inhibition above about 13%
# TDP2 absorb = human TDP2 enzyme inhibitors, primary screen, biochemical, epi absorbance, recombinant enzyme; Tyrosyl-DNA phosphodiesterase 2 (Homo sapiens), O95551; T5PNP hydrolysis, p-nitrophenol absorbance 415 nm; inhibition, % at 12.8 µM; 0.34% of 370,000 active;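 active = inhibition above the mean of all tested compounds plus 3 SD, set per campaign, cut at about 25% in these data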;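 also: 0% = DMSO with enzyme and 100% = buffer with substrate but no TDP2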
# Target sequence (O95551 whole entry, looked up): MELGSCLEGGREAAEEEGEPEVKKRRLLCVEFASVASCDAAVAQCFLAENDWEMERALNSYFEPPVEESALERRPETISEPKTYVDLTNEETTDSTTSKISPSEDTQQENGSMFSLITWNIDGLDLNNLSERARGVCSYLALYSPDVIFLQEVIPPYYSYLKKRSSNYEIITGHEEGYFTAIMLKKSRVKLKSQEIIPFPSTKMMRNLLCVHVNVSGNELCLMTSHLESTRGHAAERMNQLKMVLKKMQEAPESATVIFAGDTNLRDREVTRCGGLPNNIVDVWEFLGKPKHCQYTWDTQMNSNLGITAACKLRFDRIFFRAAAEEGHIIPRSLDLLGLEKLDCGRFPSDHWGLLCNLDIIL
#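 Test system: Human TDP2 enzyme | Reagent: 5 mM T5PNP | Compound dosing: 12.8 µM single point, 1% DMSO | Incubation: Enzyme reaction with compound for 2 h at 37 °C | Technique: p-Nitrophenol epi absorbance | Read-out: % inhibition relative to enzyme-containing and enzyme-free wells | Benchmarks: High control without enzyme, low control DMSO plus TDP2 | Replicates: Singlicate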
# LEDGF integ inh = blockers of LEDGF/p75-dependent integrase strand transfer – biochemical, TR-FRET, high throughput, primary screen | AID 743269, 2014 | 0.64% of 370,000 active | HIV-1 integrase (with human LEDGF/p75) | TR-FRET IN-LEDGF/p75 DNA integration, Eu/Cy5 | inhibition, % at 3.7 µM;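 active = inhibition above the screen-wide mean plus 3 SD, cut at about 13% in these data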;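 also: signal is the Cy5 over europium emission ratio at 671 and 618 nm; 0% = plate median of compound wells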
# ARFGAP1 inh = inhibitors of rat ARFGAP1 GAP activity, primary screen, biochemical, fluorescence polarization, GDP tracer; Arfgap1-stimulated ARF1 GTP hydrolysis, GDP FP detection; inhibition, % at 16.5 µM; 0.26% of 360,000 active;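 active = inhibition above a per-plate limit, mean inhibition of low control wells plus 3 SD, cut at about 25% in these data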;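 also: 0% = DMSO wells with enzyme and 100% = wells lacking Arfgap1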
# Target sequence (Q62848 1-136 limits assumed): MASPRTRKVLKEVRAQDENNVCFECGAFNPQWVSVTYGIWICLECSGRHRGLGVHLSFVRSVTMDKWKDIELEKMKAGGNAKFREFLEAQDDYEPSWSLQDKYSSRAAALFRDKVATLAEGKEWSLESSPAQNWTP
#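 system = rat Arfgap1 catalytic domain, aa 1-136 | technique = FP, GDP Alexa 633 tracer displaced from anti-GDP antibody, 620/688 nm | compound = one concentration, 16.5 µM, DMSO 1.26% | medium = HEPES-based buffer, pH 7.5 | timing = compound-enzyme preincubation 20 min, reaction 120 min, detection 60 min, 25 °C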
# Numbers without * were called inactive; . = no result shown.
SMILES,ASAP1 inh,UHRF1 binding,MBD2 inh,TDP2 absorb,LEDGF integ inh,ARFGAP1 inh
Cc1c[nH]c2cccc(-c3ccccc3)c12,.,1,-6,-2,-1,.
Nc1ccc(C(=O)OCC(=O)Nc2cc([N+](=O)[O-])ccc2F)cc1,-2,42*,-4,-4,-5,5
COc1ccc(-c2cc3ccc(OCC(C)=O)cc3oc2=O)cc1,-17,23*,12,8,11,1
CCOC(=O)C1CCN(C(=O)C(C)(C)NC(=O)Nc2ccc(N(C)C)cc2)CC1,.,-3,-3,-1,-4,.
COC(=O)c1ccccc1NC(=O)C(=O)NCc1ccncc1,4,42*,1,2,2,14
O=C(NCC(c1ccccc1)c1ccccc1)[C@H](Cc1c[nH]c2ccccc12)NC1(C(=O)NC2CCCCC2)CCN(Cc2ccccc2)CC1,.,1,-1,-6,-2,.
COc1ccc(NC(=O)CN2CCN(c3ccccc3C)CC2)cc1,14,79*,0,3,-1,-7
Cc1[nH]n(-c2ccccc2)c(=O)c1C(=O)c1ccc([N+](=O)[O-])cc1,6,-2,4,6,-2,2
COc1ccc2c(c1)CN1C(=O)N(Cc3ccccc3)S(=O)(=O)CC21 (centres undefined),.,2,2,-12,5,.
CC(C)c1ccc(/C=C2\C(=O)N(CCN3CCOCC3)C(=S)N2C)cc1,3,22*,-3,12,-1,0
O=C(Nc1ccccc1)c1ccccc1NC(=O)c1ccccc1C(=O)O,1,28*,-2,17,-1,1
O=C(CSc1nc2ccccc2c(=O)n1-c1ccccc1)N1CCc2ccccc2C1,-15,28*,7,4,0,1
Cc1cccc(-c2nnc(SCC(=O)Nc3ccc(-c4nc5ccc(C)cc5s4)cc3)n2Cc2ccco2)c1,.,-2,1,5,0,.
CN(C)CCNc1ncnc2c1sc1nc(N3CCCC3)c3c(c12)CC(C)(C)OC3,2,23*,9,-4,-3,-9
O=C(c1cccc(S(=O)(=O)Nc2ccccc2Cl)c1)N1CCN(c2ccccc2O)CC1,-10,21*,3,2,-2,5
CC(CNC(=O)CCc1nnc(CCC2CCCCC2)o1)c1ccccc1 (centres undefined),-13,33*,0,0,-1,-8
C/C(=N/NC(=O)CSc1nc2ccccc2n1C)c1ccco1,-14,83*,-5,6,1,-1
CC1=C(C(=O)OC(C)C)C(c2cccnc2)C2=C(CCCC2=O)N1 (centres undefined),-10,91*,-1,-4,1,4
c1ccc(OC2CCN(c3ncnc4sccc34)CC2)cc1,.,3,0,-11,4,.
COC(=O)c1c(NC(=O)CN2CCC3(O)CCCCC3C2c2ccc(F)cc2)sc(C)c1C (centres undefined),5,4,2,-9,5,7
CCCN1CCS(=O)(=O)N(Cc2cn(CC(=O)OCC)nn2)C(C(=O)OC)C1 (centres undefined),.,14,3,-6,6,.
O=C(CSc1nnc(SCc2cccc3ccccc23)s1)Nc1ccc(S(=O)(=O)Nc2nccs2)cc1,.,0,-3,-18,5,.
COc1ccc(OCCCC(=O)OC(C)C(=O)Nc2ccc(S(N)(=O)=O)cc2)cc1 (centres undefined),-14,3,3,-7,35*,7
COc1ccc(-c2ccc(C(=O)NCC(C)C)c3occc23)c(C)c1,-1,49*,7,-12,-4,-2
CC(C)N(Cc1cn(Cc2ccccc2)nn1)S(=O)(=O)c1ccccc1Br,.,-1,1,5,1,.
SMILES,ASAP1 inh,UHRF1 binding,MBD2 inh,TDP2 absorb,LEDGF integ inh,ARFGAP1 inh
O=C(OCc1cn(Cc2ccccc2Cl)nn1)N1CCOCC1,.,3,-2,0,1,.
Cc1ccc2nc(N3C(=O)C(O)=C(C(=O)c4ccc(C)o4)C3c3ccco3)sc2c1 (centres undefined),3,0,-5,3,8,10
C=CCCC1CN(CC=C)S(=O)(=O)c2c(F)cccc2O1 (centres undefined),-1,22*,8,6,1,6
CC1=C/C(=C(\c2cc(C)c(O)c(Br)c2)c2ccccc2S(=O)(=O)O)C=C(Br)C1=O,18,-1,-13,5,-11,30*
CC(C)C[C@@H](CNCC(=O)[C@H](Cc1ccccc1)NC(=O)c1[nH]cnc1C(=O)N[C@@H](C)CN)NC(=O)c1nc[nH]c1C(=O)N[C@@H](CC(=O)O)C(=O)O,-3,4,-2,9,-2,-14
COc1ccc(S(=O)(=O)N=Nc2c(O)[nH]c3ccccc23)cc1,-6,46*,13*,3,10,2
CC1=CC(=O)N(c2cccc3c(N4C(=O)C=C(C)C4=O)cccc23)C1=O,-6,23*,15*,-1,7,-4
O=C(NCc1ccncc1)C(=O)N/N=C/c1ccccc1OCc1ccccc1,5,3,2,-4,3,-7
COC(=O)[C@]12C=CCN1[C@@H](c1ccc(Cl)cc1)c1c(c3ccccc3n1S(=O)(=O)c1ccc(C)cc1)C2,.,1,-3,4,2,.
COc1cc2c(C(F)(F)F)c(-c3ccsc3)oc(=O)c2cc1OC,-6,21*,7,5,1,2
COc1ccccc1N(CC(O)Cn1c2ccccc2c2ccccc21)S(=O)(=O)c1ccccc1 (centres undefined),5,21*,7,0,0,22
Cc1cc(C)cc(C(=O)NCCn2cc(SCC(=O)N3CCOCC3)c3ccccc32)c1,11,38*,2,-21,2,4
CCOC(=O)[C@@]12CCCC=C1N(CCc1ccc(Cl)cc1)C(=O)[C@H]2CC(=O)NCc1ccc(OC)c(OC)c1,.,0,4,1,-2,.
CCc1nc2c(c(=O)c3ccccc3n2C)c(=O)n1C1CCCCCC1,4,59*,1,-6,-2,3
CO/N=C\C(=N\Nc1ccc(OC)cc1)C(=O)c1ccccc1,-13,38*,-6,-12,0,7
CC(Sc1nnc(Cc2ccccc2)o1)C(=O)NC1(C#N)CCCCC1 (centres undefined),5,24*,2,-2,-10,-4
CC(C)(C)C(=O)OC12CCCN(C1)/C(=C/c1cccnc1)C2 (centres undefined),.,3,-1,-6,5,.
COc1cc(-c2ccc(Nc3ccccc3C(=O)O)c(OC)c2)ccc1Nc1ccccc1C(=O)O,4,22*,8,3,9,-9
O=S1(=O)C=CCN1Cc1cn(Cc2ccc(F)cc2)nn1,.,47*,-3,2,6,.
CC(C)[C@@H]1C(=O)N[C@H](Cc2cn(S(=O)(=O)c3ccccc3)c3ccccc23)C(=O)N1C,.,1,-1,9,-3,.
